Data from ChEMBL document CHEMBL1649571, “In vitro activity of TR-700, the active ingredient of the antibacterial prodrug TR-701, a novel oxazolidinone antibacterial agent” (2009).
In brackets after ≈: the same amount, converted by molar mass.

What was measured:
Format in all cases: functional
Bacteroides ovatus = assay: Antibacterial activity against Bacteroides ovatus by CLSI M11-A7 agar dilution method
Outline: (§1)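 Recent (2005 to 2008) clinical isolates. Anaerobes grown 48 h in an anaerobic glove box, with inoculum suspensions made in prereduced broth inside the box. A Steers replicator stamped the inoculum onto drug-supplemented agar. After absorption, plates were incubated 48 h at 37°C, then removed from the box and the MIC read. QC strains were run against the CLSI ranges.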

Prevotella sp. = assay: Antibacterial activity against Prevotella sp. by CLSI M11-A7 agar dilution method; outline: as §1
[1] = tested on: Peptostreptococcus anaerobius; assay: Antibacterial activity against Peptostreptococcus anaerobius by CLSI M11-A7 agar dilution method; outline: as §1
Phocaeicola vulgatus = assay: Antibacterial activity against Bacteroides vulgatus by CLSI M11-A7 agar dilution method; outline: as §1
[2] = tested on: Bacteroides thetaiotaomicron; assay: Antibacterial activity against Bacteroides thetaiotaomicron by CLSI M11-A7 agar dilution method; outline: as §1
[3] = tested on: Porphyromonas asaccharolytica; assay: Antibacterial activity against Porphyromonas asaccharolytica by CLSI M11-A7 agar dilution method; outline: as §1
Bacteroides fragilis = assay: Antibacterial activity against Bacteroides fragilis by CLSI M11-A7 agar dilution method; outline: as §1
Clostridium perfringens = assay: Antibacterial activity against Clostridium perfringens by CLSI M11-A7 agar dilution method
Outline: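 Reference agar dilution MIC on recent (2005–2008) clinical isolates. Cultures grown 48 h in an anaerobic glove box; inoculum suspended in prereduced broth inside the box and stamped by Steers replicator onto drug-supplemented agar. Plates incubated 48 h at 37°C before MIC reading. QC strains run alongside, required to fall within CLSI ranges.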

Parvimonas micra = assay: Antibacterial activity against Peptostreptococcus micros by CLSI M11-A7 agar dilution method; outline: as §1
Streptococcus pyogenes = assay: Antibacterial activity against Streptococcus pyogenes by CLSI M7-A7 broth microdilution broth microdilution method
Outline: (§2)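 Reference broth microdilution MIC under aerobic conditions on recent (2005–2008) clinical isolates from U.S. and non-U.S. sites. QC strains run alongside, required to fall within published CLSI ranges.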

Enterococcus faecium [4] = assay: Antibacterial activity against vancomycin-susceptible Enterococcus faecium by CLSI M7-A7 broth microdilution method; outline: as §2
Enterococcus faecium [5] = assay: Antibacterial activity against vancomycin-resistant Enterococcus faecium by CLSI M7-A7 broth microdilution method; outline: as §2
Streptococcus pneumoniae [6] = assay: Antibacterial activity against penicillin-susceptible Streptococcus pneumoniae by CLSI M7-A7 broth microdilution method; outline: as §2
Streptococcus agalactiae = assay: Antibacterial activity against Streptococcus agalactiae by CLSI M7-A7 broth microdilution method; outline: as §2
Moraxella catarrhalis = assay: Antibacterial activity against Moraxella catarrhalis by CLSI M7-A7 broth microdilution method
Outline: (§3)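 Recent (2005 to 2008) clinical isolates from U.S. (80%) and non-U.S. (20%) sites. Aerobic MICs were determined by CLSI reference broth microdilution, with quality control strains checked against the published CLSI ranges.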

Streptococcus pneumoniae [7] = assay: Antibacterial activity against penicillin-resistant Streptococcus pneumoniae by CLSI M7-A7 broth microdilution method; outline: as §2
Enterococcus faecalis [8] = assay: Antibacterial activity against vancomycin-susceptible Enterococcus faecalis by CLSI M7-A7 broth microdilution method; outline: as §2
Haemophilus influenzae = assay: Antibacterial activity against Haemophilus influenzae by CLSI M7-A7 broth microdilution method; outline: as §3
Staphylococcus aureus [9] = assay: Antibacterial activity against methicillin-susceptible Staphylococcus aureus by CLSI M7-A7 broth microdilution method; outline: as §2
[10] = tested on: Staphylococcus epidermidis; assay: Antibacterial activity against methicillin-resistant Staphylococcus epidermidis by CLSI M7-A7 broth microdilution method; outline: as §2
Staphylococcus aureus [11] = assay: Antibacterial activity against community-acquired methicillin-resistant Staphylococcus aureus by CLSI M7-A7 broth microdilution method; outline: as §2
Staphylococcus aureus [12] = assay: Antibacterial activity against methicillin-resistant Staphylococcus aureus by CLSI M7-A7 broth microdilution method; outline: as §2
Enterococcus faecalis [13] = assay: Antibacterial activity against vancomycin-resistant Enterococcus faecalis by CLSI M7-A7 broth microdilution method; outline: as §2
[14] = tested on: Staphylococcus epidermidis; assay: Antibacterial activity against methicillin-susceptible Staphylococcus epidermidis by CLSI M7-A7 broth microdilution method
Streptococcus pneumoniae [15] = assay: Antibacterial activity against penicillin-intermediate Streptococcus pneumoniae by CLSI M7-A7 broth microdilution method; outline: as §2

Cc1ncc([N+](=O)[O-])n1CCO [METRONIDAZOLE]
MIC50 (Bacteroides ovatus): 1 µg/mL (≈ 5.84 µM) | MIC90 (Bacteroides ovatus): 1 µg/mL (≈ 5.84 µM) | MIC50 (Prevotella sp.): 0.5 µg/mL (≈ 2.92 µM) | MIC90 (Prevotella sp.): > 32 µg/mL | MIC50 [1]: 0.5 µg/mL (≈ 2.92 µM) | MIC90 [1]: 1 µg/mL (≈ 5.84 µM) | MIC50 (Phocaeicola vulgatus): 0.25 µg/mL (≈ 1.46 µM) | MIC90 (Phocaeicola vulgatus): 0.25 µg/mL (≈ 1.46 µM) | MIC50 [2]: 1 µg/mL (≈ 5.84 µM) | MIC90 [2]: 1 µg/mL (≈ 5.84 µM) | MIC50 [3]: 1 µg/mL (≈ 5.84 µM) | MIC90 [3]: 1 µg/mL (≈ 5.84 µM) | MIC50 (Bacteroides fragilis): 0.12 µg/mL (≈ 0.701 µM) | MIC90 (Bacteroides fragilis): 1 µg/mL (≈ 5.84 µM) | MIC50 (Clostridium perfringens): 1 µg/mL (≈ 5.84 µM) | MIC90 (Clostridium perfringens): > 32 µg/mL | MIC (Parvimonas micra): ≤ 0.06 µg/mL | MIC50 (Parvimonas micra): ≤ 0.06 µg/mL | MIC90 (Parvimonas micra): > 32 µg/mL

Cn1nnc(-c2ccc(-c3ccc(N4C[C@H](CO)OC4=O)cc3F)cn2)n1 [TEDIZOLID]
MIC50 (Streptococcus pyogenes): 0.25 µg/mL (≈ 0.675 µM) | MIC90 (Streptococcus pyogenes): 0.5 µg/mL (≈ 1.35 µM) | MIC50 (Enterococcus faecium [4]): 0.5 µg/mL (≈ 1.35 µM) | MIC90 (Enterococcus faecium [4]): 1 µg/mL (≈ 2.7 µM) | MIC50 (Enterococcus faecium [5]): 0.5 µg/mL (≈ 1.35 µM) | MIC90 (Enterococcus faecium [5]): 0.5 µg/mL (≈ 1.35 µM) | MIC50 (Streptococcus pneumoniae [6]): 0.25 µg/mL (≈ 0.675 µM) | MIC90 (Streptococcus pneumoniae [6]): 0.25 µg/mL (≈ 0.675 µM) | MIC50 (Streptococcus agalactiae): 0.25 µg/mL (≈ 0.675 µM) | MIC90 (Streptococcus agalactiae): 0.5 µg/mL (≈ 1.35 µM) | MIC50 (Bacteroides ovatus): 2 µg/mL (≈ 5.4 µM) | MIC90 (Bacteroides ovatus): 8 µg/mL (≈ 21.6 µM) | MIC50 (Moraxella catarrhalis): 2 µg/mL (≈ 5.4 µM) | MIC90 (Moraxella catarrhalis): 4 µg/mL (≈ 10.8 µM) | MIC50 (Prevotella sp.): 1 µg/mL (≈ 2.7 µM) | MIC90 (Prevotella sp.): 4 µg/mL (≈ 10.8 µM) | MIC50 [1]: 0.25 µg/mL (≈ 0.675 µM) | MIC90 [1]: 0.5 µg/mL (≈ 1.35 µM) | MIC50 (Streptococcus pneumoniae [7]): 0.25 µg/mL (≈ 0.675 µM) | MIC90 (Streptococcus pneumoniae [7]): 0.25 µg/mL (≈ 0.675 µM) | MIC50 (Phocaeicola vulgatus): 2 µg/mL (≈ 5.4 µM) | MIC90 (Phocaeicola vulgatus): 4 µg/mL (≈ 10.8 µM) | MIC50 (Enterococcus faecalis [8]): 0.5 µg/mL (≈ 1.35 µM) | MIC90 (Enterococcus faecalis [8]): 1 µg/mL (≈ 2.7 µM) | MIC [2]: 2 µg/mL (≈ 5.4 µM) | MIC50 [2]: 2 µg/mL (≈ 5.4 µM) | MIC90 [2]: 2 µg/mL (≈ 5.4 µM) | MIC50 (Haemophilus influenzae): 8 µg/mL (≈ 21.6 µM) | MIC90 (Haemophilus influenzae): 16 µg/mL (≈ 43.2 µM) | MIC50 (Staphylococcus aureus [9]): 0.5 µg/mL (≈ 1.35 µM) | MIC90 (Staphylococcus aureus [9]): 0.5 µg/mL (≈ 1.35 µM) | MIC [3]: 0.25 µg/mL (≈ 0.675 µM) | MIC50 [3]: 0.25 µg/mL (≈ 0.675 µM) | MIC90 [3]: 0.5 µg/mL (≈ 1.35 µM) | MIC50 [10]: 0.25 µg/mL (≈ 0.675 µM) | MIC90 [10]: 0.5 µg/mL (≈ 1.35 µM) | MIC50 (Bacteroides fragilis): 4 µg/mL (≈ 10.8 µM) | MIC90 (Bacteroides fragilis): 4 µg/mL (≈ 10.8 µM) | MIC50 (Clostridium perfringens): 0.5 µg/mL (≈ 1.35 µM) | MIC90 (Clostridium perfringens): 2 µg/mL (≈ 5.4 µM) | MIC50 (Staphylococcus aureus [11]): 0.5 µg/mL (≈ 1.35 µM) | MIC90 (Staphylococcus aureus [11]): 0.5 µg/mL (≈ 1.35 µM) | MIC50 (Staphylococcus aureus [12]): 0.5 µg/mL (≈ 1.35 µM) | MIC90 (Staphylococcus aureus [12]): 0.5 µg/mL (≈ 1.35 µM) | MIC50 (Enterococcus faecalis [13]): 0.5 µg/mL (≈ 1.35 µM) | MIC90 (Enterococcus faecalis [13]): 0.5 µg/mL (≈ 1.35 µM) | MIC50 [14]: 0.25 µg/mL (≈ 0.675 µM) | MIC90 [14]: 0.5 µg/mL (≈ 1.35 µM) | MIC50 (Parvimonas micra): 0.25 µg/mL (≈ 0.675 µM) | MIC90 (Parvimonas micra): 0.5 µg/mL (≈ 1.35 µM) | MIC50 (Streptococcus pneumoniae [15]): 0.25 µg/mL (≈ 0.675 µM) | MIC90 (Streptococcus pneumoniae [15]): 0.25 µg/mL (≈ 0.675 µM)

C[C@@H](O)[C@H]1C(=O)N2C(C(=O)O)=C(SCCNC=N)C[C@H]12 [IMIPENEM ANHYDROUS]
MIC50 (Bacteroides ovatus): 0.25 µg/mL (≈ 0.835 µM) | MIC90 (Bacteroides ovatus): 0.5 µg/mL (≈ 1.67 µM) | MIC50 (Prevotella sp.): ≤ 0.06 µg/mL | MIC90 (Prevotella sp.): 1 µg/mL (≈ 3.34 µM) | MIC50 [1]: 0.06 µg/mL (≈ 0.2 µM) | MIC90 [1]: 1 µg/mL (≈ 3.34 µM) | MIC (Phocaeicola vulgatus): 0.25 µg/mL (≈ 0.835 µM) | MIC50 (Phocaeicola vulgatus): 0.25 µg/mL (≈ 0.835 µM) | MIC90 (Phocaeicola vulgatus): 0.5 µg/mL (≈ 1.67 µM) | MIC50 [2]: 0.5 µg/mL (≈ 1.67 µM) | MIC90 [2]: 1 µg/mL (≈ 3.34 µM) | MIC [3]: ≤ 0.03 µg/mL | MIC50 [3]: < 0.03 µg/mL | MIC90 [3]: 0.06 µg/mL (≈ 0.2 µM) | MIC (Bacteroides fragilis): 0.12 µg/mL (≈ 0.401 µM) | MIC50 (Bacteroides fragilis): 0.12 µg/mL (≈ 0.401 µM) | MIC90 (Bacteroides fragilis): 0.5 µg/mL (≈ 1.67 µM) | MIC50 (Clostridium perfringens): 0.12 µg/mL (≈ 0.401 µM) | MIC90 (Clostridium perfringens): 0.5 µg/mL (≈ 1.67 µM) | MIC (Parvimonas micra): ≤ 0.03 µg/mL | MIC50 (Parvimonas micra): ≤ 0.03 µg/mL | MIC90 (Parvimonas micra): ≤ 0.03 µg/mL
